# Glyco luc inh: increase of ERlucT glycosylation luciferase signal, primary screen, N-linked glycosylation inhibitor project, D54 ERlucT cells, luminescence, set 2. D54 ERlucT glycosylation luciferase reporter, 24 h; percent of 100 nM tunicamycin response. 0.23% of 360,000 active. reporter increase, % at 12.5 µM;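 active = mean luciferase reporter signal, scaled so untreated is 0 and the glycosylation-blocking control 100, at or above a set limit in every replicate; inconclusive = mean reaches the limit but not every replicate does; inactive = mean below the limit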;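 also: luciferase carries N-glycosylation sites so blocking glycosylation raises the light; 0% = median of neutral control wells and 100% = median of 100 nM tunicamycin wells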
# PAX8 inh HTS: inhibitors of PAX8-driven TPO luciferase reporter, primary screen, RMG-I cells, single concentration; SteadyGlo, 24 h; inhibition, % at 12.6 µM; 1.2% of 360,000 active;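 active = mean replicate inhibition at least 60% with every replicate also reaching 60%; inconclusive = only one of the two criteria is met; inactive = mean below 60% and not all replicates reaching 60%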;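 also: luciferase light reporting Pax8 driven TPO promoter activity; plate controls were median of neutral control wells for no effect and mitoxantrone controls for full effect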
# EWS-Fli block: EWS/Fli-driven NR0B1 reporter inhibitors, primary screen, A673 cells, NR0B1 luciferase, luminescence, MLPCN library. viability-normalised. inhibition, % at 12.6 µM. 0.67% of 350,000 active;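 active = mean inhibition of at least 50% after viability correction, with every replicate also passing that limit; inconclusive = mean reaches 50% but only one of two replicates passes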;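 also: firefly luciferase signal divided by Alamar Blue viability fluorescence both relative to DMSO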
# FN deposit inh: inhibitors of fibronectin matrix deposition, primary screen, AH1F cells, Alexa488-fibronectin fluorescence, plate reader; AH1F fibroblasts, overnight; inhibition, % at 12.6 µM; 0.086% of 350,000 active;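 active = mean inhibition across replicates of 30% or more, regardless of how many single replicates reach that level; inconclusive = mean under 30% yet at least half of replicates reach 30%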;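 also: positive control wells lacked labelled fibronectin entirely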
#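 Test system: AH1F fibroblast monolayer depositing Alexa488-labelled fibronectin into matrix. Input: 10000 cells per well. Technique: fluorescence, ex 485 nm, em 525 nm. Buffer or medium: DMEM plus 2% serum, read in PBS. Timing: 1 h cell adhesion before compound, then overnight fibronectin incubation. Compound: single dose, pinned. Read-out basis: inhibition from reduced deposited-fibronectin fluorescence.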
# AF4-AF9 inh: inhibitors of AF4 peptide binding to AF9, primary screen, biochemical, AlphaScreen, biotin-AF4 peptide, FLAG-AF9, single point. AID 651704, 2012. inhibition, % at 10 µM. Protein AF-9 (Homo sapiens), P42568. 0.47% of 350,000 active;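 active = every replicate reaching a set inhibition limit, whatever the replicate mean, cut at about 25% in these data; inconclusive = mean inhibition reaches that limit but some replicates miss it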;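 also: 0% = plate neutral control median and 100% = total signal loss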
# Target sequence (P42568 whole entry, looked up): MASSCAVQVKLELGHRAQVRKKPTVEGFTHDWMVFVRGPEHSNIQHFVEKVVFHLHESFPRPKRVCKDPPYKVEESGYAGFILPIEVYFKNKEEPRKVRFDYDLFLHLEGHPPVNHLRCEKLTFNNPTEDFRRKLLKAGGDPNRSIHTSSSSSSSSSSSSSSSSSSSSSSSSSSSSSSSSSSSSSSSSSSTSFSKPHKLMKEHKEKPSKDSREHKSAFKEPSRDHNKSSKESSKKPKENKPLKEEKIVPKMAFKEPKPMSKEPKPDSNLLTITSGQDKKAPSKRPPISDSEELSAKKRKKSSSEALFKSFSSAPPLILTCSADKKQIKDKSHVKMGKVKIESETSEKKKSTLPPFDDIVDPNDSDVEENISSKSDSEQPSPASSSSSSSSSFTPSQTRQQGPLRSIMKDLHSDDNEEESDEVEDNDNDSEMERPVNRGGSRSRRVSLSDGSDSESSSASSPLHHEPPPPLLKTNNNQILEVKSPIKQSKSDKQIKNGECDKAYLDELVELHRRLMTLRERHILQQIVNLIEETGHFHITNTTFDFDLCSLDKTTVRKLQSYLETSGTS
# Env fusion inh: inhibitors of HIV-1 Env-driven cell-cell fusion, primary screen, HeLa-JRFL effector, CEM21 target cells, luciferase; inhibition, % at 12.3 µM; 1.1% of 360,000 active;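 active = mean replicate inhibition score of at least 50 and every replicate individually at or above 50; inconclusive = only one of the two criteria met; inactive = mean below 50 and not all replicates reaching 50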;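 also: 0% = plate neutral controls and 100% = maraviroc near 300 nM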
# * = called active by the depositor; ? = inconclusive; · = no result shown; [ ] = another dose, or the depositor's remark. Compounds with a hit are over-represented: about 2.5% of the library has one in this group of screens.
SMILES,Glyco luc inh,PAX8 inh HTS,EWS-Fli block,FN deposit inh,AF4-AF9 inh,Env fusion inh
CCS(=O)(=O)CCSc1nc2ccccc2s1,1,·,·,·,·,·
Cc1ccc2cc(C#N)c(NCCNC(=S)NCCCN(C)C)nc2c1C,0,8,10,7,6,4
COc1ccc(-c2sc3ccc(OC)cc3c2C#Cc2cncn2C)cc1,0,65*,-6,26,-3,-6
C[C@@H]1CN([C@H](C)CO)S(=O)(=O)c2ccc(C#Cc3ccc(F)cc3)cc2O[C@H]1CN(C)C(=O)CN(C)C,·,·,73*,-20,19,29[16.7 µM]
C[C@@H]1CCCCO[C@H](CN(C)Cc2ccc3c(c2)OCO3)[C@H](C)CN([C@H](C)CO)C(=O)c2cc(NC(=O)Cc3ccccc3)ccc2O1,·,-4,17,·,·,-15[16.7 µM]
Cc1ccc(C(=O)NCCc2cccs2)cc1,-21,43,64*,-7,-4,19
Cc1ccccc1S(=O)(=O)NCC[C@@H]1CC[C@@H](NC(=O)Nc2cccc(Cl)c2)[C@H](CO)O1,·,8,4,-8,1,-75[16.7 µM]
COc1ccc(S(=O)(=O)N(Cc2cccnc2)Cc2cc3ccccc3[nH]c2=O)cc1,-3,5,·,4,-4,3
Nc1nonc1C(=O)NCCNCc1cc(Br)ccc1OCc1ccccc1F,-3,·,·,·,·,78*
Cc1cccc(N2CCN(C(=O)c3cn(C)c(=O)c4c3c3ccccc3n4C)CC2)c1C,3,·,0,·,5,·
COCc1cc(CN2CCCC2)c(O)c2ncccc12,-9,·,·,·,·,·
NNC(=O)c1[nH]c2ccc(Cl)cc2c1-c1ccccc1,?,66*,17,7,-2,-206
C[C@@H]1CN([C@H](C)CO)C(=O)c2cc(C#CC3(O)CCCC3)cnc2O[C@H]1CN(C)Cc1ccccc1,·,·,1,·,0,8[16.7 µM]
CO[C@@H]1CN(C)C(=O)c2ccc(NC(C)=O)cc2OC[C@@H](C)N(CCC(F)(F)F)C[C@@H]1C,·,-16,0,9,-2,·
COc1ccc2c3c(n(C)c2c1)[C@@H](CO)NCC31CCN(Cc2ccccc2F)CC1,·,·,-12,·,20,·
COc1ccc2nc(N/C(N)=N/C(=S)Nc3c(C)cccc3C)nc(C)c2c1,5,-59,10,1,-2,-12
COCC(=O)N(C)C[C@H]1Oc2ncc(C#CCC3CCCC3)cc2C(=O)N([C@@H](C)CO)C[C@@H]1C,·,·,0,7,-1,-47[16.7 µM]
Cc1ccc(NC(=O)Nc2nnc(-c3ccccc3)o2)cc1,1,-83,-38,-11,-1,-19
COc1ccc(-c2c(C)nn3c(-c4ccccc4)cc(C)nc23)cc1,-4,15,8,·,27*,17
O=C(Nc1cccnc1)c1ccc([N+](=O)[O-])s1,0,67*,35,0,1,7
CCN(CC)S(=O)(=O)c1ccc(N2CCOCC2)c(NC(=S)NC(=O)c2ccco2)c1,-2,3,13,4,-7,31
CCCCc1c(-c2ccccc2OC)ncn1Cc1ccc(-c2ccccc2)cc1,·,23,10,17,-6,17
COc1ccc(CN(C)C[C@@H]2OCCCC[C@H](C)Oc3ccc(NC(=O)Nc4ccc(C(F)(F)F)cc4)cc3C(=O)N([C@H](C)CO)C[C@@H]2C)cc1,·,108*,71*,·,8,22[16.7 µM]
COc1ccc(CCNc2ccc(C(CC(N)=O)NC(=O)c3ccc(Br)cc3)cc2[N+](=O)[O-])cc1 (stereo not given),1,3,-13,7,1,10
Cc1ccc(C(=O)N/C(=C/c2ccco2)C(=O)NCCc2c[nH]c3ccccc23)cc1,45*,12,-9,-3,6,9
SMILES,Glyco luc inh,PAX8 inh HTS,EWS-Fli block,FN deposit inh,AF4-AF9 inh,Env fusion inh
Cc1[nH]nc2ncc(C(=O)c3ccccc3O)cc12,-10,-13,·,5,·,64*
COc1ccc(NC(=O)N2CCN(c3nc(-c4cccc(OC)c4)cs3)CC2)cc1,-5,·,·,-4,·,63*
CCOC(=O)C1=CN(Cc2cccc(F)c2)S(=O)(=O)N(CC)C1c1ccccc1 (stereo not given),-3,86*,-12,·,-2,17
O=C(C[C@@H]1C=C[C@@H](NS(=O)(=O)c2ccc(F)cc2)[C@@H](CO)O1)NCc1ccncn1,·,-1,-1,-4,-1,-21[16.7 µM]
C=CCn1c(SCc2c(C)noc2C)nc2cc(C(=O)O)ccc2c1=O,4,10,·,8,·,-62
CC(=O)Nc1ccccc1C(=O)C(=O)Nc1ccc(C)c(C)c1,2,-192,-105,1,-1,-44
COCC(=O)Nc1ccc2c(c1)OC[C@@H](C)N(CC1CCCCC1)C[C@@H](C)[C@@H](OC)CN(C)C2=O,·,·,·,4,·,·
COc1ccc(NC(=O)Nc2cnccn2)cc1OC,3,-4,-3,1,1,19
CCC(=O)Nc1ccc(C(=O)Cn2ncc(Cl)c(Cl)c2=O)cc1,5,78*,0,8,0,-43
COc1cc2cnc(-c3ccccc3)c(-c3ccc(C(F)(F)F)cc3)c2cc1OC,0,6,18,0,3,84*
COc1ccc2[nH]c(=O)c(CN(Cc3cccs3)S(=O)(=O)c3cccc4nsnc34)cc2c1,-1,·,·,·,·,70*
CCC(=NOCc1ccccc1)C(=O)NNS(=O)(=O)c1ccc(C)cc1,-1,6,10,·,-59,57*
CCOc1cc(/C=N/NC(=O)c2ccc(CN3CCOCC3)cc2)ccc1OCc1ccccc1,2,0,·,·,·,56*
Cc1ccc(-c2nc3cc(C)c(Br)c(C)n3c2Cc2cccc(F)c2)cc1,-9,0,-45,0,0,-20
O/N=C/c1ccc2cccc(OCc3ccccc3)c2n1,-5,-34,-3,2,-1,22
CCOc1ccc(/C=C/C(=O)c2cc(Br)ccc(=O)c2O)cc1,3,-15,18,1,9,64*
CCS(=O)(=O)N1CCC(c2nc(-c3ccc(C(F)(F)F)cc3)no2)CC1,1,·,·,·,·,56*

# Bioassay records as filed in PubChem BioAssay.
